In ChEMBL document CHEMBL1146146, “Redesign of aminoglycosides for treatment of human genetic diseases caused by premature stop mutations” (2006):

What was measured:
[1] = tested on: Protocadherin-15 (Homo sapiens), Q96QU1 [R3X]; assay: Effect on human PCDH15 R3X mutation translation level at 80 ug/ml
How it was run: (§1)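 In vitro transcription-translation of a reporter plasmid carrying the PCDH15 R3X nonsense mutation (premature UGA C stop), with [35S]methionine and a range of drug concentrations. Products were resolved by SDS-PAGE and quantified by PhosphorImager. Suppression is the 35-kDa product as a share of total (35 + 25 kDa) protein. Translation level is total protein at each concentration relative to the drug-free reaction. Values are means of ≥3 independent experiments; sulfate salts were tested.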

Bacillus subtilis [2] = assay: Antibacterial activity against Bacillus subtilis ATCC 6633 at 80 ug/ml; format: functional
[3] = tested on: Protocadherin-15 (Homo sapiens), Q96QU1 [R3X]; assay: Suppression of human PCDH15 R3X mutation at 80 ug/ml; how it was run: as §1
Escherichia coli [4] = assay: Antibacterial activity against Escherichia coli ATCC 25922 at 80 ug/ml; format: functional
[5] = tested on: Protocadherin-15 (Homo sapiens), Q96QU1 [R3X]; assay: Effect on human PCDH15 R3X mutation translation level at 160 ug/ml; how it was run: as §1
Escherichia coli [6] = assay: Antibacterial activity against Escherichia coli ATCC 25922 at 160 ug/ml; format: functional
Bacillus subtilis [7] = assay: Antibacterial activity against Bacillus subtilis ATCC 6633 at 160 ug/ml; format: functional
[8] = tested on: Protocadherin-15 (Homo sapiens), Q96QU1 [R3X]; assay: Suppression of human PCDH15 R3X mutation at 160 ug/ml; how it was run: as §1
[9] = tested on: Protocadherin-15 (Homo sapiens), Q96QU1 [R3X]; assay: Effect on human PCDH15 R3X mutation translation level at 30 ug/ml; how it was run: as §1
Target sequence in this assay (Q96QU1 other isoform, or with tags, fused parts or gaps): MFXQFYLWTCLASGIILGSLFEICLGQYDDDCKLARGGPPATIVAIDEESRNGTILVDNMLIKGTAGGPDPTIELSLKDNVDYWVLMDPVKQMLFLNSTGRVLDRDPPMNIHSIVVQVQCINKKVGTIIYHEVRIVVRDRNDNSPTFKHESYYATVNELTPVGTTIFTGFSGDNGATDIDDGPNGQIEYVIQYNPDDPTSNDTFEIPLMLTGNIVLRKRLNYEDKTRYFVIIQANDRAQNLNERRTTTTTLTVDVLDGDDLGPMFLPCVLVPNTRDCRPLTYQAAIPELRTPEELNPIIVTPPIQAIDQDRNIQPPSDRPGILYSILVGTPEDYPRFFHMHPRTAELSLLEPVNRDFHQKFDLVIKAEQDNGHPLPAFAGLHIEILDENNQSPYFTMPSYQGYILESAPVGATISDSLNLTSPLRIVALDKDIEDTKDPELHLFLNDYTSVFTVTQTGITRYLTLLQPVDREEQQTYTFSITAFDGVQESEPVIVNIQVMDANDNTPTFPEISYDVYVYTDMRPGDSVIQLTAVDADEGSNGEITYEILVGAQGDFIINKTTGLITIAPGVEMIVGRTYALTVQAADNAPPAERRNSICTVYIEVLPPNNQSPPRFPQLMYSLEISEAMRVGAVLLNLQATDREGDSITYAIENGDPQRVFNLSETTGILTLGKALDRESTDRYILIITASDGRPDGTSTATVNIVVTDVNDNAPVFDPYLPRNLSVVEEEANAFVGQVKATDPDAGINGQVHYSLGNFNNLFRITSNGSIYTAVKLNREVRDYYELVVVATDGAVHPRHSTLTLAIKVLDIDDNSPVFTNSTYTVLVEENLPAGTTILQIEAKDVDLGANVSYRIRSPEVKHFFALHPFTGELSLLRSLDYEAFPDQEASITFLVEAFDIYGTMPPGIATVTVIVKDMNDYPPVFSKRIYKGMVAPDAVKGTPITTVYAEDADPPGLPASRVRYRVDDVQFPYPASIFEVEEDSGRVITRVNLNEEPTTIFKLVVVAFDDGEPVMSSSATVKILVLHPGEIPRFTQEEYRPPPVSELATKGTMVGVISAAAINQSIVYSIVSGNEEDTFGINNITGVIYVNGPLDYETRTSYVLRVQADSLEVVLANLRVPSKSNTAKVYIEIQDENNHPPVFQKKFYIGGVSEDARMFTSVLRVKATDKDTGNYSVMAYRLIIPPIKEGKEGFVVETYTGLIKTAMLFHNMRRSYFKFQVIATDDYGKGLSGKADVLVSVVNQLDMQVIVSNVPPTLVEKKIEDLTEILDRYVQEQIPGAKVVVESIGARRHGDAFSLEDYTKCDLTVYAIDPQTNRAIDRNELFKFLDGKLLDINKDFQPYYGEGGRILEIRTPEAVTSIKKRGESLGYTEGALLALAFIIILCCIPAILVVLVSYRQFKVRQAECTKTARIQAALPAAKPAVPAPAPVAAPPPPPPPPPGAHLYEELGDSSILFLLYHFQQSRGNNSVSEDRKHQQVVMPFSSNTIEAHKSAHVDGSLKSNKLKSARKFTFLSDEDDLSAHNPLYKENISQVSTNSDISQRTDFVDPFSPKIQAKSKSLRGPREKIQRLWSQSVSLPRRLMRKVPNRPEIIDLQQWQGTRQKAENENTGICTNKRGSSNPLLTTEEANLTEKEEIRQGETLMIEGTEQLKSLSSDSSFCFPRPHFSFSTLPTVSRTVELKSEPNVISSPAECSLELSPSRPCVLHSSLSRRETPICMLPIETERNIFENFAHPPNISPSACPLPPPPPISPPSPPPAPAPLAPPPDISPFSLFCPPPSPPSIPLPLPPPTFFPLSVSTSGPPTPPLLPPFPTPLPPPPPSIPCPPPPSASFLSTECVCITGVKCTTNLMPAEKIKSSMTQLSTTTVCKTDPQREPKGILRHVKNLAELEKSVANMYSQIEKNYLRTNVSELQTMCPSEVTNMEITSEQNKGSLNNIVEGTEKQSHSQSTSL

[10] = tested on: Protocadherin-15 (Homo sapiens), Q96QU1 [R3X]; assay: Suppression of human PCDH15 R3X mutation at 30 ug/ml; how it was run: as §1
Target sequence in this assay (Q96QU1 other isoform, or with tags, fused parts or gaps): as above

Bacillus subtilis [11] = assay: Antibacterial activity against Bacillus subtilis ATCC 6633 at 30 ug/ml; format: functional, organism-based
Escherichia coli [12] = assay: Antibacterial activity against Escherichia coli ATCC 25922 at 30 ug/ml; format: functional, organism-based
[13] = tested on: Protocadherin-15 (Homo sapiens), Q96QU1 [R3X]; assay: Effect on human PCDH15 R3X mutation translation level at 40 ug/ml
How it was run: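 Reporter plasmid carrying the PCDH15 R3X nonsense mutation (premature UGA C stop codon) is transcribed and translated in vitro with [35S]methionine and drug added. Products are resolved by SDS–PAGE and quantified by PhosphorImager. Translation level is total protein (35 + 25 kDa) at each drug concentration relative to total protein without drug. Values are means of at least three independent experiments.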

[14] = tested on: Protocadherin-15 (Homo sapiens), Q96QU1 [R3X]; assay: Suppression of human PCDH15 R3X mutation at 40 ug/ml
How it was run: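 The PCDH15 R3X (UGA C) reporter is coupled-transcribed and translated in vitro in the presence of [35S]methionine, then run on SDS–PAGE with PhosphorImager quantification. Suppression is the fraction of the 35-kDa read-through product out of total protein (35-kDa plus 25-kDa truncated product). Values are averages of at least three independent experiments.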

Escherichia coli [15] = assay: Antibacterial activity against Escherichia coli ATCC 25922 at 40 ug/ml; format: functional
Bacillus subtilis [16] = assay: Antibacterial activity against Bacillus subtilis ATCC 6633 at 40 ug/ml; format: functional

**Q.** What does the source list for `NC[C@@H]1O[C@H](O[C@@H]2[C@@H](O)[C@H](O[C@H]3O[C@H](CO)[C@@H](O)[C@H](O)[C@H]3N)[C@@H](N)C[C@H]2N)[C@@H](O)[C@H]1O.O=S(=O)(O)O`?
**A.** Activity [1]: 75%; MIC (Bacillus subtilis [2]): 192 µg/mL; Activity [3]: 4.4%; MIC (Escherichia coli [4]): > 512 µg/mL

**Q.** For `N[C@H]1[C@@H](O[C@H]2[C@H](O)[C@@H](O)[C@H](N)C[C@@H]2N)O[C@H](CO)[C@@H](O)[C@@H]1O[C@@H]1O[C@H](CO)[C@@H](O)[C@H]1O.O=S(=O)(O)O`, which Activity [5] is on record?
**A.** 82%

**Q.** And the MIC (Escherichia coli [6])?
**A.** > 512 µg/mL

**Q.** What about the MIC (Bacillus subtilis [7]) of the same molecule?
**A.** > 512 µg/mL

**Q.** What about the Activity [8] of the same molecule?
**A.** < 1%

**Q.** What does the source list for GENTAMICIN SULFATE?
**A.** Activity [9]: 40%; Activity [10]: 49%; MIC (Bacillus subtilis [11]): < 0.5 µg/mL; MIC (Escherichia coli [12]): 4 µg/mL

**Q.** Which Activity [1] does the source give for `N[C@H]1[C@@H](O[C@H]2[C@H](O)[C@@H](O)[C@H](N)C[C@@H]2N)O[C@H](CO)[C@@H](O)[C@H]1N.O=S(=O)(O)O` here?
**A.** 71%

**Q.** What about the MIC (Bacillus subtilis [2]) of the same molecule?
**A.** 48 µg/mL

**Q.** And the Activity [3]?
**A.** 2%

**Q.** What about the MIC (Escherichia coli [4]) of the same molecule?
**A.** 192 µg/mL

**Q.** Which results are given for `NC[C@H]1O[C@@H](O[C@@H]2[C@@H](O)[C@H](N)C[C@H](N)[C@H]2O[C@H]2O[C@H](CO)[C@@H](O)[C@H](O)[C@H]2N)[C@H](O)[C@@H]1O.O=S(=O)(O)O`?
**A.** Activity [1]: 72%; MIC (Bacillus subtilis [2]): 48 µg/mL; Activity [3]: 21%; MIC (Escherichia coli [4]): > 512 µg/mL

**Q.** Which Activity [13] does the source give for `NC[C@@H]1O[C@H](O[C@H]2[C@@H](O)[C@H](O[C@@H]3[C@@H](O)[C@H](N)C[C@H](N)[C@H]3O[C@H]3O[C@H](CO)[C@@H](O)[C@H](O)[C@H]3N)O[C@@H]2CO)[C@H](N)[C@@H](O)[C@@H]1O.O=S(=O)(O)O` [PAROMOMYCIN SULFATE] here?
**A.** 40%

**Q.** What about the Activity [1] of the same molecule?
**A.** 74%

**Q.** And the Activity [14]?
**A.** 49%

**Q.** What about the MIC (Escherichia coli [15]) of the same molecule?
**A.** 12 µg/mL

**Q.** What about the MIC (Bacillus subtilis [2]) of the same molecule?
**A.** 128 µg/mL

**Q.** And the Activity [3]?
**A.** 6.2%

**Q.** What about the MIC (Bacillus subtilis [16]) of the same molecule?
**A.** 8 µg/mL

**Q.** And the MIC (Escherichia coli [4])?
**A.** 512 µg/mL

**Q.** `N[C@H]1[C@@H](O[C@H]2[C@H](O[C@@H]3O[C@H](CO)[C@@H](O)[C@H]3O)[C@@H](O)[C@H](N)C[C@@H]2N)O[C@H](CO)[C@@H](O)[C@@H]1O.O=S(=O)(O)O` was tested. Which Activity [1] did it give?
**A.** 100%

**Q.** And the MIC (Bacillus subtilis [2])?
**A.** 64 µg/mL

**Q.** And the Activity [3]?
**A.** 1.3%

**Q.** What about the MIC (Escherichia coli [4]) of the same molecule?
**A.** 256 µg/mL

**Q.** Which Activity [1] does the source give for `N[C@H]1[C@@H](O[C@H]2[C@H](O)[C@@H](O)[C@H](N)C[C@@H]2N)O[C@H](CO)[C@@H](O)[C@@H]1O.O=S(=O)(O)O` [PAROMAMINE SULFATE] here?
**A.** 74%

**Q.** What about the MIC (Bacillus subtilis [2]) of the same molecule?
**A.** 128 µg/mL

**Q.** And the Activity [3]?
**A.** 6.2%

**Q.** And the MIC (Escherichia coli [4])?
**A.** 512 µg/mL

**Q.** With `NC[C@H]1O[C@@H](O[C@@H]2[C@@H](N)[C@@H](O[C@H]3[C@H](O)[C@@H](O)[C@H](N)C[C@@H]3N)O[C@H](CO)[C@H]2O)[C@H](O)[C@@H]1O.O=S(=O)(O)O` as the molecule, how does the Activity [1] read?
**A.** 98%

**Q.** What about the MIC (Bacillus subtilis [2]) of the same molecule?
**A.** 48 µg/mL

**Q.** What about the Activity [3] of the same molecule?
**A.** 2.9%

**Q.** And the MIC (Escherichia coli [4])?
**A.** 192 µg/mL

**Q.** With `N[C@H]1[C@@H](O[C@H]2[C@H](O)[C@@H](O)[C@H](N)C[C@@H]2N)O[C@H](CO)[C@@H](O)[C@@H]1OCO[C@@H]1[C@@H](N)[C@@H](O[C@H]2[C@H](O)[C@@H](O)[C@H](N)C[C@@H]2N)O[C@H](CO)[C@H]1O.O=S(=O)(O)O` as the molecule, how does the Activity [1] read?
**A.** 22%

**Q.** What about the MIC (Bacillus subtilis [2]) of the same molecule?
**A.** 48 µg/mL

**Q.** And the Activity [3]?
**A.** < 1%

**Q.** What about the MIC (Escherichia coli [4]) of the same molecule?
**A.** 96 µg/mL

**Q.** Which results are given for `N[C@H]1[C@@H](O[C@H]2[C@H](O)[C@@H](O[C@H]3O[C@@H](CO)[C@H](O)[C@@H]3O)[C@H](N)C[C@@H]2N)O[C@H](CO)[C@@H](O)[C@@H]1O.O=S(=O)(O)O`?
**A.** Activity [1]: 74%; MIC (Bacillus subtilis [2]): 96 µg/mL; Activity [3]: 1.5%; MIC (Escherichia coli [4]): 256 µg/mL
